The results in this text go back to ChEMBL document CHEMBL1275590, “Novel arylimidamides for treatment of visceral leishmaniasis” (Antimicrob Agents Chemother, 2010).

A short description of data set [1]: Induction of mutagenicity in Salmonella serovar Typhimurium TA 100 assessed as number of revertant colonies at 1 ug by Ames assay in presence of Aroclor 1254-induced rat liver S9 metabolic activation system. It is filed as toxicity, subcellular, Salmonella enterica subsp. enterica serovar Typhimurium. The method, boiled down:
(§1)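 Ames plate incorporation with S. Typhimurium TA98 and TA100, with or without Aroclor 1254-induced rat liver S9 (10% vol/vol). Compound was dissolved in sterile water and serially diluted to 1–500 μg/plate. Positive controls were 2-nitrofluorene and sodium azide without S9, and 2-aminoanthracene with S9; sterile water and DMSO served as vehicles. Revertant colonies and background lawn were scored. A mutagen was defined as a mean revertant count at least 2-fold over solvent control. Single experiment.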

Data set [2] is described as follows: Induction of mutagenicity in Salmonella serovar Typhimurium TA 98 assessed as number of revertant colonies at 500 ug by Ames assay. It is filed as toxicity, Salmonella enterica subsp. enterica serovar Typhimurium. The method, boiled down:
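Plate incorporation test, S. Typhimurium TA98 (and TA100), with or without Aroclor 1254-induced rat liver S9 (10% vol/vol). Compound dissolved in sterile water, serially diluted to 1–1,000 or 1–500 μg/plate. Positive controls: 2-nitrofluorene and sodium azide without S9, 2-aminoanthracene with S9; water and DMSO vehicle controls. Revertant colonies and background lawn scored; mutagen if mean revertants ≥2-fold solvent control. Single experiment.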
On the technique in general: The Ames test uses bacterial strains that need an amino acid and regain growth without it when mutated back.

In the next data set the test system is Leishmania donovani. Nature of the data set: Antileishmanial activity against Leishmania donovani axenic amastigotes. Format: functional, organism-based.
The subject of the next data set is Leishmania amazonensis. The data set can be described thus: Antileishmanial activity against intracellular Leishmania amazonensis amastigotes. Format: functional, organism-based.
Data set [3] can be described thus: AUC (0 to infinity) in Swiss Webster mouse at 1 mg/kg, iv by HPLC-MS/MS analysis. It is filed as ADME, organism-based. On the set-up: time infinity, dose 1 mg/kg, route intravenous. To be noted: plasma. Summed up:
(§2)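 Male Swiss Webster mice, n = 3 per time point. For i.v., the compound was dissolved in sterile water, diluted 1:1 with 2× saline, and given as a tail-vein bolus over ~10–20 s. For p.o., it was given by gavage in sterile water. Dose volume was 5 ml/kg. Terminal plasma was taken from 5 min to 72 h and measured by HPLC-MS/MS (calibration 2.5–10,000 nM). Parameters came from noncompartmental analysis.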

Data set [4] is described as follows: Tmax in Swiss Webster mouse at 5 mg/kg, iv by HPLC-MS/MS analysis. It is filed as ADME, organism-based. On the set-up: dose 5 mg/kg, route intravenous. The following applies: in vivo. Summed up:
(§3)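 Male Swiss Webster mice (n = 3 per time point), single dose by oral gavage (sterile water solution) or tail-vein bolus i.v. (water diluted 1:1 with 2× saline, over ~10–20 s); dose volume 5 ml/kg. Terminal blood sampled from 5 min to 72 h postdose; plasma quantified by HPLC-MS/MS (positive-ion SRM). Noncompartmental analysis gave Cmax, Tmax, AUC0-∞, CL, Vss; bioavailability from p.o. versus i.v. exposure.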

Data set [5] has as its system Mus musculus. The data set can be described thus: Hepatotoxicity in BALB/c mouse assessed as AST level in serum at 20 mg/kg/day, iv administered for five days (Rvb= 65 U/L). On the set-up: route intravenous. It is filed as toxicity, organism-based. To be noted: in vivo.
Data set [6] has as its system Mus musculus. The data set can be described thus: Hepatotoxicity in BALB/c mouse assessed as AST level in serum at 50 mg/kg/day, po administered for five days (Rvb= 70 U/L). It is filed as toxicity, organism-based. Also noted: route oral. To be noted: in vivo.
In data set [7] the test system is Mus musculus. Nature of the data set: Renal toxicity in BALB/c mouse assessed as blood urea nitrogen level in serum at 5 mg/kg/day, iv administered for five days (Rvb= 20 mg/dl). The following applies: in vivo. On the set-up: route intravenous. It is filed as organism-based. The method, boiled down:
(§4)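 Female BALB/c mice (n = 5 per dose), dosed once daily for 5 consecutive days p.o. (20 ml/kg) or i.v. (10 ml/kg) with compound in sterile water, prepared fresh daily under yellow light. Vehicle controls n = 5 per route. Clinical observations, body weights, serum chemistry and hematology on day 6 before necropsy; histopathology of formalin-fixed tissues. Chemistry analysed by one-way ANOVA with Dunnett's posttest.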

Data set [8] has as its system Mus musculus. Nature of the data set: Hepatotoxicity in BALB/c mouse assessed as alkaline phosphatase level in serum at 5 mg/kg/day, iv administered for five days (Rvb= 134 U/L). It is filed as toxicity, organism-based. On the set-up: route intravenous. The following applies: in vivo.
In data set [9] the test system is Mus musculus. Nature of the data set: Renal toxicity in BALB/c mouse assessed as blood urea nitrogen level in serum at 50 mg/kg/day, po administered for five days (Rvb= 29 mg/dl). It is filed as organism-based. On the set-up: route oral. To be noted: in vivo. Summed up:
as §4

Data set [10] concerns Mus musculus. Nature of the data set: Renal toxicity in BALB/c mouse assessed as phosphorus level in serum at 50 mg/kg/day, po administered for five days (Rvb= 5.3 mg/dl). It is filed as organism-based. On the set-up: route oral. To be noted: in vivo. Summed up: as §4
The nature of data set [11]: Half life in human liver microsome by HPLC-MS/MS analysis in presence of 0.1 uM NADPH. To be noted: liver microsomes. It is filed as ADME. The method, boiled down:
(§5)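 Pooled liver microsomes with NADPH. Substrate at final 0.1, 1.0 and 10 μM with 0.5% DMSO, incubated up to 60 min at 37°C. Reactions were stopped with 7:1 methanol-water containing 0.1% TFA and 30 nM internal standard. Remaining substrate was measured by HPLC-MS/MS, and t1/2 came from a one-phase exponential decay fit.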
In general terms: Microsomes from liver hold many membrane-bound enzymes, among them those of drug oxidation.

Data set [12] can be described thus: Half life in rat liver microsome by HPLC-MS/MS analysis in presence of 0.1 uM NADPH. It is filed as ADME. To be noted: liver microsomes. Summed up:
(§6)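 Pooled liver microsomes (human, mouse, rat) with NADPH. Substrate added from DMSO to final 0.1, 1.0 or 10 μM, with 0.5% (vol/vol) organic solvent. Incubated at 37°C for up to 60 min. Stopped with 2 volumes of 7:1 methanol-water containing 0.1% TFA and 30 nM internal standard, then centrifuged. Remaining substrate was measured by HPLC-MS/MS, and t1/2 was obtained by one-phase exponential decay fit (t1/2 = 0.693/k).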

Data set [13] can be described thus: Half life in rat liver microsome by HPLC-MS/MS analysis in presence of 10 uM NADPH. Format: ADME. The following applies: liver microsomes. The method, boiled down: as §6
Data set [14] can be described thus: Half life in mouse liver microsome by HPLC-MS/MS analysis in presence of 0.1 uM NADPH. Format: ADME. To be noted: liver microsomes. Summed up: as §6
Data set [15] can be described thus: Half life in mouse liver microsome by HPLC-MS/MS analysis in presence of 1 uM NADPH. It is filed as ADME. The following applies: liver microsomes. Summed up:
as §6

The nature of data set [16]: Half life in mouse liver microsome by HPLC-MS/MS analysis in presence of 10 uM NADPH. Format: ADME. The following applies: liver microsomes. Summed up:
as §6

Data set [17] in a line: Half life in golden Syrian hamster liver microsome by HPLC-MS/MS analysis in presence of 1 uM NADPH. The following applies: liver microsomes. Format: ADME, Mesocricetus auratus. The method, boiled down:
as §5

Data set [18] in a line: Induction of mutagenicity in Salmonella serovar Typhimurium TA 98 assessed as number of revertant colonies at 1 ug by Ames assay in presence of Aroclor 1254-induced rat liver S9 metabolic activation system. Format: toxicity, subcellular, Salmonella enterica subsp. enterica serovar Typhimurium. The method, boiled down:
as §1

Data set [19] in a line: Half life in Swiss Webster mouse at 66 mg/kg, po by HPLC-MS/MS analysis. Format: ADME, organism-based. On the set-up: dose 66 mg/kg, route oral. The following applies: in vivo. Summed up:
as §2

A short description of data set [20]: Half life in Swiss Webster mouse at 131 mg/kg, po by HPLC-MS/MS analysis. It is filed as ADME, organism-based. On the set-up: dose 131 mg/kg, route oral. The following applies: in vivo. Summed up: as §2
The test system of data set [21] is Mus musculus. Nature of the data set: AUC (0 to infinity) in Swiss Webster mouse at 16.5 mg/kg, po by HPLC-MS/MS analysis. Also noted: time infinity, dose 16.5 mg/kg, route oral. The following applies: in vivo. It is filed as ADME, organism-based, Plasma. The method, boiled down:
as §2

A short description of data set [22]: Tmax in Swiss Webster mouse at 66 mg/kg, po by HPLC-MS/MS analysis. Format: ADME, organism-based. Also noted: dose 66 mg/kg, route oral. To be noted: in vivo. Summed up:
as §3

Data set [23] deals with Mus musculus. The data set can be described thus: AUC (0 to infinity) in Swiss Webster mouse at 131 mg/kg, po by HPLC-MS/MS analysis. On the set-up: dose 131 mg/kg, route oral, time infinity. The following applies: in vivo. It is filed as ADME, organism-based, Plasma. The method, boiled down:
as §2

Data set [24] has as its system Mus musculus. Nature of the data set: Hepatotoxicity in BALB/c mouse assessed as AST level in serum at 150 mg/kg/day, po administered for five days (Rvb= 70 U/L). The following applies: in vivo. It is filed as toxicity, organism-based. On the set-up: route oral.

What is called IC50 is the midpoint of a concentration-inhibition curve. The AUC(0-inf) is the area under the concentration-time curve extrapolated to infinity. A lower AUC(0-inf) goes with low exposure. For orientation: Tmax means the time at which the peak concentration occurs. Broadly, the half-life is the time in which the quantity being followed falls by half. Consider `CC(C)Oc1cc(NC(=N)c2ccccn2)ccc1-c1ccc(-c2ccc(NC(=N)c3ccccn3)cc2OC(C)C)o1`, for which the Activity in data set [1] came out at 159; in data set [2], 28; in the data set with Mus musculus [5], 76 U/L; in the data set on Mus musculus [6], 90 U/L; with Mus musculus [7] it was 19 mg/dL; in the data set on Mus musculus [8] it was 103 U/L. In addition, the Activity with Mus musculus [9] was found to be 25 mg/dL; in the data set on Mus musculus [10], 8.3 mg/dL; in data set [18], 43. In addition, the IC50 in the data set on Leishmania donovani was 500 nM; with Leishmania amazonensis it was 87 nM. The area under the curve AUC(0-inf) in [3] was 2.53 µM·h. In addition, the Tmax in data set [4] came out at 5 min. In addition, the half-life in data set [11] was over 2 h; in data set [12] it was 1.6 h; in data set [13], over 2 h; in data set [14], 0.433 h; in data set [15] it was over 2 h; in [16], over 2 h. Moreover, the half-life in [17] is over 2 h.

What is called AUC is the area under the concentration-time curve, a measure of exposure. Low values mean low exposure, high ones high exposure. Consider `CCOc1cc(NC(=N)c2ccccn2)ccc1-c1ccc(-c2ccc(NC(=N)c3ccccn3)cc2OCC)o1`, for which the half-life in [19] was 30 h; in data set [20], 32 h; in data set [11], over 2 h; in data set [12], 1.33 h; in data set [13] it was over 2 h; in data set [14] it was 0.25 h. In addition, the results for the half-life in data set [15], in data set [16] and in [17] were 0.783 h, over 2 h and over 2 h, respectively. The 50% inhibitory concentration (IC50) with Leishmania donovani is 500 nM; in the data set on Leishmania amazonensis, 120 nM. In data set [3], this compound came in with an AUC(0-inf) of 0.56 µM·h. Also, the AUC with Mus musculus [21] was 0.5 µM·h; with Mus musculus [23], 30 µM·h. The time to peak (Tmax) in data set [22] came to 2 h. In addition, the Activity was determined as 89 U/L in the data set on Mus musculus [5]; 77 U/L in the data set with Mus musculus [6]; 770 U/L in the data set on Mus musculus [24]; 18 mg/dL with Mus musculus [7]; 113 U/L in the data set on Mus musculus [8]; 27 mg/dL with Mus musculus [9]. Further, in the data set with Mus musculus [10], the Activity is 7.2 mg/dL.
